An excerpt weighted towards active compounds, which were near 1.7% of everything screened.
CHRM5 agonist: agonists of human muscarinic M5 receptor (CHRM5) | CHO-K1 hM5 cells, Fluo-8 calcium fluorescence; 0% DMSO wells, 100% maximal acetylcholine response | activation, % at 3 µM | hit rate 0.19% among 360,000 | AID 624037;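 active = activation above the run's mean over test compounds plus 3 SD, cut at about 23% in these data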;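 also: signal is peak over basal fluorescence ratio across the kinetic read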
Target sequence (P08912 whole entry, looked up): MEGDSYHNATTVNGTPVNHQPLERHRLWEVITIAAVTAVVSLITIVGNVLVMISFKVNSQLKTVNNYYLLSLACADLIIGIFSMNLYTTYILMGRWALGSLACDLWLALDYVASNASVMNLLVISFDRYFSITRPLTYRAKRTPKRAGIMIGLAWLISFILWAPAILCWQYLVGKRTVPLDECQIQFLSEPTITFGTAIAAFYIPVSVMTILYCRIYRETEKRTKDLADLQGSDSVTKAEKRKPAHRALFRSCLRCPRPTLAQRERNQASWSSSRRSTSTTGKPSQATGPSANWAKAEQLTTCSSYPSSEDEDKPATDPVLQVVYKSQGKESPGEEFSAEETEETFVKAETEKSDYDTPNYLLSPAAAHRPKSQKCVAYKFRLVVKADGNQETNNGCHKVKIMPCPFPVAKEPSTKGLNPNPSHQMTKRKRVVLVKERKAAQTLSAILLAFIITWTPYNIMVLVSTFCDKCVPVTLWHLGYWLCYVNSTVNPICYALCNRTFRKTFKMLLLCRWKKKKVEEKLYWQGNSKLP
CHRM5 antagonist: blocks acetylcholine activation of human M5 receptor; CHO-hM5 cells, Fluo-8 calcium fluorescence, ACh EC80; P08912; inhibition, % at 3 µM; hit rate 0.59% among 360,000; AID 624040;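 active = inhibition above a per-plate cutoff, the mean of that plate's test compounds plus 3 SD, cut at about 27% in these data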;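 also: 0% = acetylcholine EC80 with DMSO and 100% = DMSO without agonist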
M1 ag parental: nonselective activator or artifact in parental CHO-K1 cells | activation, % at 3 µM | AID 602248 | Fluo-8 calcium fluorescence; scaled to maximal ATP response, vehicle zero | hit rate 0.48% among 360,000; in the data active = activation above about 15%;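 also: untransfected CHO-K1 host cells lacking M1 receptor as counterscreen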
CHRM5 PAM: positive allosteric modulators of human muscarinic M5 receptor; P08912; CHO-K1 hM5, Fluo-8 calcium, ACh EC20 PAM; 0% = ACh EC20, 100% = ACh EC100; activation, % at 3 µM; hit rate 0.3% among 360,000; AID 624038;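 active = activation above the run cutoff, the mean activation of all test compounds plus 3 SD, cut at about 18% in these data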
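Assay system: CHO-K1 hM5 cells. Also added: acetylcholine at EC20 concentration, added after compound. Dosing: 3 µM, single dose. Times: compound preincubation 140 s before EC20 acetylcholine addition. Signal: Fluo-8 calcium fluorescence. Measure: % activation relative to EC20 and EC100 ACh responses. Repeats: singlicate, one well per test compound.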
CHO-K1 Ca PAM: nonselective activator or artifact in parental CHO-K1 calcium assay; ATP EC20, Fluo-8 calcium fluorescence; 0% at ATP EC20, 100% at ATP max; activation, % at 3 µM; hit rate 0.02% among 360,000;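 active = activation above the run cutoff, the mean activation of all test compounds plus 3 SD, cut at about 40% in these data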;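 also: peak over basal fluorescence ratio in a 140 s read after ATP addition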
CHO-K1 Ca antag: counter-screen for M1 antagonists: effect in parental CHO-K1 cells | ATP-induced calcium, Fluo-8 fluorescence | inhibition, % at 3 µM | hit rate 0.6% among 360,000;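 active = inhibition above a per-plate cutoff, the plate's mean sample inhibition plus 3 SD, cut at about 24% in these data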;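 also: 0% = DMSO plus EC80 ATP and 100% = DMSO alone without ATP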
* marks the source's active call; other numbers are inactive results.

SMILES | CHRM5 agonist | CHRM5 antagonist | M1 ag parental | CHRM5 PAM | CHO-K1 Ca PAM | CHO-K1 Ca antag
CCOC(=O)c1c(C)n(C)c2ccc(OCC(O)CNCCc3ccccc3)cc12 (stereo unspecified) | -3.4 | 4.4 | 12.1 | -3.6 | 4.4 | 31.3*
O=C1c2ccccc2NC(c2ccccc2)N1Cc1ccccc1 (stereo unspecified) | -14.6 | 11.0 | 3.5 | -1.6 | -0.9 | -9.4
COc1cccc(OCCCN2CCN(S(=O)(=O)c3ccc(NC(C)=O)cc3)CC2)c1 | 9.3 | -1.5 | 10.8 | -7.5 | 3.4 | 3.8
CCCCCCCCCn1c2c(c(=N)c3c1CCC3)CCC2 | -3.3 | 39.9* | 4.9 | -17.1 | 11.3 | 17.7
O=C(NCc1ccc2c(c1)OCO2)c1nc(S(=O)(=O)Cc2ccccc2)ncc1Cl | -4.9 | 11.9 | 1.2 | -1.2 | 9.3 | 10.9
CCCCOc1cccc(C(=O)Nc2ccc(N3CCN(CC)CC3)cc2)c1 | -12.4 | 38.8* | 5.4 | -29.9 | 7.0 | -7.0
Cc1cccc(NC(=S)NC(=O)c2ccc(Br)o2)c1C | -1.5 | -5.1 | 1.3 | -3.9 | -7.2 | -7.3
c1ccc2cc(N3CCCCC3)ccc2c1 | 0.6 | -1.8 | 1.5 | 8.4 | 15.9 | -11.4
O=C(Nc1cccc(N2C(=O)C3CCCCC3C2=O)c1)c1ccccc1 (stereo unspecified) | 3.1 | -0.2 | 3.6 | 0.4 | 2.2 | -1.8
CCOC(=O)c1[nH]c(CN2CCN(c3ccc(OC)cc3)CC2)c(C(=O)OCC)c1C | 17.5 | -7.5 | 10.0 | -1.2 | 5.1 | -17.0
Oc1[nH]c2ccccc2c1N=Nc1ccccn1 | 3.2 | 11.4 | 0.2 | 0.5 | -1.9 | -6.2
CCCCn1c(=O)nc2n(-c3ccc(Cl)cc3)c3ccccc3cc-2c1=O | -0.4 | -8.9 | -0.5 | 2.5 | -16.4 | 27.3*
COc1ccc(-c2cc(CNC(=O)CCl)on2)cc1 | -0.5 | -7.3 | 0.5 | 19.3* | 21.2 | 4.2
O=C(Nc1ccccc1C(F)(F)F)N1CCCCCC1 | -1.1 | -4.2 | 0.1 | 5.4 | 15.0 | -4.7
CN(C(=O)CO/N=C/c1ccc(OC(F)F)cc1)C1CCS(=O)(=O)C1 (stereo unspecified) | 3.7 | -5.7 | 1.0 | 19.4* | 18.2 | -6.4
COc1c2c(cc3c1C(CC(O)Cc1ccccc1)N(C)CC3)OCO2 (stereo unspecified) | -6.7 | 4.2 | -0.2 | 3.0 | -7.1 | 5.1
O=C(Cn1cnc2ccccc2c1=O)NCCC(=O)Nc1ccc2c(c1)OCO2 | 0.2 | 2.8 | 1.7 | 8.6 | 27.0 | -14.7
CN(C)c1ccc(CNc2ncnc3sccc23)cc1 | -0.7 | 16.3 | 10.0 | -10.6 | -16.0 | 25.3*
COc1ccc(N/C(N)=N/c2nc(C)cc(C)n2)cc1 | 0.5 | 2.6 | 6.7 | -6.7 | -5.3 | 18.9
Cc1ccc2c(c1)nnn2C1CCN(S(C)(=O)=O)CC1 | -0.1 | 0.1 | -0.4 | 4.4 | -5.9 | 23.9*
CCOC(=O)c1cnc2c(Cl)cccc2c1NCCN(C)C | -1.4 | 19.6 | -0.5 | 45.1* | -4.8 | 7.7
COc1cc(/C=N/n2cnnc2)ccc1OC(=O)c1cccnc1 | 1.6 | 1.8 | 0.1 | -5.7 | -3.2 | -10.5
Cc1cc(C)n(CC(=O)N/N=C/c2c[nH]c3ccccc23)n1 | 3.6 | 2.0 | 0.6 | 0.7 | 22.3 | -15.1
O=C(NCCN1CCCC1)c1ccc(Cn2c(=S)[nH]c3cc4c(cc3c2=O)OCO4)cc1 | 27.6* | 11.7 | 0.4 | -15.1 | 3.7 | -7.0
O=c1c2ccccc2ncn1-c1ccc([N+](=O)[O-])cc1[N+](=O)[O-] | 10.2 | 14.5 | 18.7* | -16.1 | -20.3 | 2.0
SMILES | CHRM5 agonist | CHRM5 antagonist | M1 ag parental | CHRM5 PAM | CHO-K1 Ca PAM | CHO-K1 Ca antag
CC(Sc1nc2ncc(Cl)cc2[nH]1)C(=O)Nc1ccc(C(N)=O)cc1 (stereo unspecified) | -0.1 | 2.9 | 0.5 | -3.8 | 5.5 | 1.8
CCOC(=O)C1=C(COC(=O)COc2ccc(C(C)=O)cc2)NC(=O)NC1C (stereo unspecified) | 8.4 | 0.6 | 5.4 | -5.6 | -14.7 | 1.7
Nc1c(C(=O)NCc2ccc3c(c2)OCO3)nnn1Cc1cccc(F)c1 | 7.0 | -2.0 | 1.7 | 8.0 | 8.3 | -3.8
CCOC(=O)c1cnc2c(cnn2C)c1NCCCN(C)C | 0.1 | -1.4 | 0.1 | 1.4 | -6.9 | 32.9*
Cc1cc(C(=O)CSc2nnnn2C)c(C)n1CCc1ccc(Cl)cc1 | -6.5 | 5.4 | 0.4 | 9.8 | 17.9 | -8.6
CCC(=O)NC(=S)Nc1ccc(S(=O)(=O)NC(C)=O)cc1 | -3.7 | 1.0 | -0.2 | 2.1 | -11.9 | 28.9*
O=C(CSc1ncccn1)c1ccccc1Br | -1.6 | -2.3 | 0.4 | 4.0 | -5.7 | 26.8*
CC1=NNC(=O)/C1=C\c1cn(-c2ccccc2)nc1-c1cccs1 | 23.7* | 9.7 | 8.6 | 9.7 | -5.7 | 30.6*
Cc1[nH]n(-c2ccccc2)c(=O)c1C(=O)c1ccccc1 | 4.5 | -16.8 | -0.1 | 20.6* | -4.2 | 3.2
Cc1cc2c3c(c1)C(C)CC(C)(C)N3C(=O)C2=O (stereo unspecified) | 19.0 | 2.1 | 0.8 | -2.9 | 21.2 | -15.7
COc1ccc(NC(=O)C(Cl)=C(Cl)Cl)cn1 | -4.0 | 5.9 | 0.1 | -1.2 | 17.8 | -9.4
N#Cc1ccc[n+](CC(=O)c2ccc(Cl)cc2)c1 | 4.5 | -10.1 | 0.2 | 22.8* | -16.2 | 11.0
CC(=O)NCCOC(=O)Nc1cccnc1 | 0.5 | 4.6 | 0.2 | -0.4 | 11.9 | -6.8
CC(=O)Nc1ccc(C(=O)OCC(=O)NCc2ccccc2)cc1 | -0.9 | 26.9* | 0.4 | -13.6 | 7.0 | -4.2
CC(C)C[C@H]1CN=C(Nc2ccccc2)N1CCc1cccc(F)c1 | 74.3* | 37.6* | 85.4* | -40.1 | -23.2 | 43.2*
COc1cc(NCc2ccccc2)c2ncn(Cc3ccccc3)c2c1 | 10.1 | -23.6 | 3.1 | 21.8* | 3.5 | -6.7
CCCOc1ccc(C(=O)CCC(=O)NNC(=O)Cn2nc(C)cc2C)cc1 | -1.2 | -0.1 | 0.9 | 6.0 | -3.2 | -4.6
CC(=O)NS(=O)(=O)c1ccc(NC(=S)Nc2ccccc2)cc1 | 0.6 | 7.6 | 0.1 | -2.3 | 9.2 | 0.5
CCC(=O)Nc1cc(-c2cc3ccccc3oc2=O)ccc1OC | 2.0 | -5.0 | 0.1 | -1.5 | 11.3 | -14.5
CCC(=O)Nc1ccc(-c2cc3ccccc3oc2=O)cc1 | 0.9 | -5.7 | -0.6 | 1.9 | -15.9 | 24.8*
O=C(Nc1ccccc1N1CCOCC1)c1ccccc1NS(=O)(=O)c1ccc(F)c(F)c1 | 13.9 | 23.2 | 8.9 | 35.5* | -6.1 | 24.1*
COc1ccc(CC(=O)N2CCC(CCC(=O)Nc3ccccc3)CC2)cc1 | -3.1 | 6.5 | 8.4 | -5.4 | -10.5 | 23.9*
COc1ccc(-c2csc(NC(=O)c3ccccc3NS(=O)(=O)c3ccc(F)c(F)c3)n2)cc1 | 1.3 | 42.3* | 15.2* | -36.0 | -14.5 | 22.9
